From ChEMBL document CHEMBL3351665, “Synthesis and evaluation of benzimidazole carbamates bearing indole moieties for antiproliferative and antitubulin activities” (Eur J Med Chem, 2014)
The source made the active and inactive calls. The calls are words filed in the database; no cut-off is given here.

How the values were obtained:
[1] = Growth inhibition of human SGC7901 cells after 72 hrs by MTT assay; type: functional, cell-based; settings: SGC-7901, 72 h
How it was run: (§1)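 Cells grown in RPMI-1640 with 10% FBS, penicillin/streptomycin, 37 °C, 5% CO2; seeded 1-3 × 10^4/well, treated 24 h later in triplicate wells for 72 h. MTT (5 mg/mL) added in fresh medium for 4 h, formazan dissolved in DMSO, OD490 read; IC50 = concentration reducing absorbance by 50% versus vehicle-treated wells; triplicate experiments.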

[2] = Growth inhibition of human HT1080 cells after 72 hrs by MTT assay; type: functional, cell-based; settings: HT-1080, 72 h; how it was run: as §1
A549 = experiment: Growth inhibition of human A549 cells after 72 hrs by MTT assay; type: functional, cell-based; settings: A549, 72 h; how it was run: as §1
Tubulin = Tubulin (Bos taurus, UniProt Q6B856+Q862L2+Q862F3); experiment: (§2) Inhibition of bovine brain tubulin polymerization incubated for 90 mins by fluorescence-based assay
How it was run: (§3)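 Fluorescence kit assay with purified bovine tubulin resuspended in ice-cold G-PEM (80 mM PIPES, 2 mM MgCl2, 0.5 mM EGTA, 1 mM GTP, 20% glycerol) and added to drug or DMSO vehicle. Reaction started by warming from 4 °C to 37 °C.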

Tubulin (Bos taurus) = Tubulin (Bos taurus) (UniProt Q6B856+Q862L2+Q862F3); experiment: as §2; how it was run: as §3
Tubulin (Homo sapiens) [3] = target: T1, Tubulin (Homo sapiens) (UniProt P68371+Q9H4B7+P0DPH7+P68366+Q13509+Q71U36+P04350+Q3ZCM7+P07437+P68363+Q9BQE3+Q6PEY2+Q13885+Q9BVA1+Q9BUF5); experiment: Induction of distortions in tubulin assembly in human HT1080 cells assessed as abnormal mitotic spindle formation at 2 fold IC50 level incubated for 48 hrs by immunofluorescence staining based fluorescence microscopy; type: cell-based; settings: HT-1080
How it was run: (§4)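 Fixed in 4% formaldehyde/PBS 30 min at -20 °C, permeabilised with 0.1% Triton X-100, blocked in 5% BSA. Stained with α-tubulin primary (1:100, overnight 4 °C) and FITC anti-mouse secondary (1:1000, 3 h 37 °C), DAPI nuclei; fluorescence microscopy.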

Tubulin (Homo sapiens) [4] = target: T1, Tubulin (Homo sapiens); experiment: Induction of distortions in tubulin assembly in human SGC7901 cells assessed as abnormal mitotic spindle formation at 2 fold IC50 level incubated for 48 hrs by immunofluorescence staining based fluorescence microscopy; type: cell-based; settings: SGC-7901; how it was run: as §4

Row | IC50 (A549) [µM] | SMILES | IC50 [1] [µM] | IC50 [2] [µM] | IC50 (Tubulin) [µM] | inhibition (Tubulin (Bos taurus)) | Activity (Tubulin (Homo sapiens) [3]) | Activity (Tubulin (Homo sapiens) [4])
1 | > 10 | COC(=O)Nc1nc2cc(S(=O)(=O)c3c(C)[nH]c4ccccc34)ccc2[nH]1 | > 10 | > 10 |  |  |  | 
2 | > 10 | COC(=O)Nc1nc2cc([S+]([O-])c3c(C)[nH]c4ccc(Cl)cc34)ccc2[nH]1 (stereo not drawn) | > 10 | > 10 |  |  |  | 
3 | 7.42 | COC(=O)Nc1nc2cc(S(=O)(=O)c3c[nH]c4ccc(Br)cc34)ccc2[nH]1 | 7.44 | 3.18 |  |  |  | 
4 | 6.23 | COC(=O)Nc1nc2cc([S+]([O-])c3c[nH]c4ccccc34)ccc2[nH]1 (stereo not drawn) | 3.96 | 5.24 |  |  |  | 
5 | 1.19 | COC(=O)Nc1nc2cc(Sc3c[nH]c4ccc(Br)cc34)ccc2[nH]1 | 2.12 | 1.33 | 8.2 | Dose-dependent effect |  | 
6 | 1.15 | COC(=O)Nc1nc2cc([Se]c3c(C)[nH]c4ccc(F)cc34)ccc2[nH]1 | 1.12 | 1.69 |  |  |  | 
7 | 7.98 | COC(=O)Nc1nc2cc([S+]([O-])c3c(C)[nH]c4ccccc34)ccc2[nH]1 (stereo not drawn) | 9.93 | 9.85 |  |  |  | 
8 | 4.21 | COC(=O)Nc1nc2cc(S(=O)(=O)c3c[nH]c4ccccc34)ccc2[nH]1 | 1.26 | 2.01 |  |  |  | 
9 | 7.33 | COC(=O)Nc1nc2cc(Sc3c(C)[nH]c4ccc(Cl)cc34)ccc2[nH]1 | 3.38 | 4.13 |  |  |  | 
10 | 9.08 | COC(=O)Nc1nc2cc(S(=O)(=O)c3c(C)[nH]c4ccc(F)cc34)ccc2[nH]1 | 4.18 | > 10 |  |  |  | 
11 | 0.83 | COC(=O)Nc1nc2cc(Sc3c(C)[nH]c4ccccc34)ccc2[nH]1 | 0.51 | 0.97 |  |  |  | 
12 | > 10 | COC(=O)Nc1nc2cc([S+]([O-])c3c[nH]c4ccc(C#N)cc34)ccc2[nH]1 (stereo not drawn) | > 10 | 9.43 |  |  |  | 
13 | 5.07 | COC(=O)Nc1nc2cc([Se]c3c[nH]c4ccc(C#N)cc34)ccc2[nH]1 | 1.11 | 0.95 |  |  |  | 
14 | 2.52 | COC(=O)Nc1nc2cc(Sc3c(C)[nH]c4ccc(F)cc34)ccc2[nH]1 | 1.2 | 3.27 |  |  |  | 
15 | 5.14 | COC(=O)Nc1nc2cc(Sc3c[nH]c4ccc(C#N)cc34)ccc2[nH]1 | 0.12 | 0.62 |  |  |  | 
16 | 3.27 | COC(=O)Nc1nc2cc([S+]([O-])c3c(C)[nH]c4ccc(F)cc34)ccc2[nH]1 (stereo not drawn) | 3.51 | > 10 |  |  |  | 
17 | > 10 | COC(=O)Nc1nc2cc(S(=O)(=O)c3c[nH]c4ccc(C#N)cc34)ccc2[nH]1 | > 10 | > 10 |  |  |  | 
18 | > 10 | COC(=O)Nc1nc2cc(S(=O)(=O)c3c(C)[nH]c4ccc(Cl)cc34)ccc2[nH]1 | > 10 | > 10 |  |  |  | 
19 | 2.98 | COC(=O)Nc1nc2cc([Se]c3c(C)[nH]c4ccc(Cl)cc34)ccc2[nH]1 | > 10 | > 10 |  |  |  | 
20 | > 10 | COC(=O)Nc1nc2cc([S+]([O-])c3c[nH]c4ccc(Br)cc34)ccc2[nH]1 (stereo not drawn) | 5.19 | > 10 |  |  |  | 
21 | 0.39 | COC(=O)Nc1nc2cc(Sc3c[nH]c4ccccc34)ccc2[nH]1 | 2.62 | 0.88 |  |  |  | 

Row | SMILES | IC50 (A549) [µM] | IC50 [1] [µM] | IC50 [2] [µM] | IC50 (Tubulin) [µM] | inhibition (Tubulin (Bos taurus)) | Activity (Tubulin (Homo sapiens) [3]) | Activity (Tubulin (Homo sapiens) [4])
22 | COC(=O)Nc1nc2cc([Se]c3c[nH]c4ccc(Br)cc34)ccc2[nH]1 | 2.21 | 2.15 | 2.75 |  |  |  | 
23 | COC(=O)Nc1nc2cc([Se]c3c(C)[nH]c4ccccc34)ccc2[nH]1 | 3.83 | 0.23 | 0.27 |  |  |  | 
24 | COC(=O)Nc1nc2cc([Se]c3c[nH]c4ccccc34)ccc2[nH]1 | 0.15 | 0.098 | 0.13 | 3.6 | Dose-dependent effect | Active | Active
25 | COC(=O)Nc1nc2cc(C(=O)c3cccs3)ccc2[nH]1 [NOCODAZOLE] | 0.12 | 0.08 | 0.14 |  |  | Active | Active
